# Measurements reported in article PMC6645658 (ACS Omega, 2017).
# Assay: In vivo rat BBB penetration
# Procedure, shortened: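 Rats were dosed iv, and plasma and brain tissue were sampled at 0.25 h after dosing. Plasma concentration is in ng/mL and brain concentration in ng/g. Kp-unbound was derived using the unbound fractions measured in rat plasma and rat brain tissue, and was used to judge blood-brain barrier penetration.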
smiles,measurement,setting,value
"COc1ccsc1CNCC[C@@]1(c2ccccn2)CCOC2(CCCC2)C1 [TRV130, [(3-methoxythiophen-2-yl)methyl]({2-[(9R)-9-(pyridine-2yl)-6-oxaspiro-[4,5]decan-9-yl]ethyl})amine]",concentration at 0.25 h,"brain, iv",315 ng/g
same,Kp at 0.25 h,"brain/plasma, intravenous",0.936
